Measured values gathered from unrelated publications.
Each line is one published result; the experiments were not run side by side.
Cell line: SK-BR-3
Observed: cell growth or viability

SMILES | test | setting | measurement | result
NNc1nc(Nc2ccccc2)nc(Nc2ccc(Br)cc2)n1 | SRB | 72 h | IC50 | > 30000 nM
CC(=O)c1c(C)c2cnc(Nc3ccc(N4CCNCC4)cn3)nc2n(C2CCCC2)c1=O | resazurin | – | GI50 | 5000 nM
COc1cccc2c1C(=O)c1c(O)c3c(c(O)c1C2=O)C[C@@](O)(C(=O)CO)C[C@@H]3O[C@H]1C[C@H](N)[C@H](O)[C@H](C)O1 | MTT | 72 h | IC50 | 1650 nM
COc1cc(Nc2nccc(-c3cnn4nc(OC)ccc34)n2)cc(C(F)(F)F)c1 | ATP luminescence | – | IC50 | 340 nM
COc1cc(OC)c(/C=C/S(=O)(=O)Nc2ccc(OC)c(N)c2)c(OC)c1 | trypan blue | 96 h | IC50 | 4 nM
Cc1cc(C)n(-c2nc(NN=Cc3c[nH]c4ccccc34)nc(Nc3ccc(Br)cc3)n2)n1 | SRB | 72 h | IC50 | 6000 nM
CN1CCN(c2ccc(Nc3ncc4cc(C#N)c(=O)n(C5CCCC5)c4n3)cc2)CC1 | resazurin | 96 h | GI50 | 600 nM
CC(C)C[C@H](NC(=O)[C@H](Cc1ccccc1)NC(=O)c1cnccn1)B(O)O | ATP luminescence | – | IC50 | 8.8 nM
COC1=C2C[C@@H](C)C[C@H](OC)[C@H](O)[C@@H](C)/C=C(\C)[C@H](OC(N)=O)[C@@H](OC)/C=C\C=C(/C)C(=O)NC(=CC1=O)C2=O | SRB | 72 h | IC50 | 50 nM
CC(=O)O[C@H]1C(=O)[C@@]2(C)[C@H]([C@H](OC(=O)c3ccccc3)[C@]3(O)C[C@H](OC(=O)[C@H](O)[C@@H](NC(=O)c4ccccc4)c4ccccc4)C(C)=C1C3(C)C)[C@]1(OC(C)=O)CO[C@@H]1C[C@@H]2O | MTT | 72 h | IC50 | 5 nM
